Columns and labels:
[1] = Stability of the compound in pH 6.8 phosphate buffer at 5 uM by HPLC method; type: physicochemical; settings: pH 6.8, 5 µM
Outline: (§1)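 Compound dissolved at 5 µM in phosphate buffer (pH 1.2, 6.8 or 7.4), held at 37 °C for 24 h. Aliquots taken at intervals and analysed by HPLC. t1/2 = 0.693/k from linear regression of pseudo-first-order kinetics.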

[2] = Half life in pH 7.4 phosphate buffer at 5 uM by HPLC method; type: physicochemical; outline: as §1
[3] = Half life in rat intestinal homogenates at 5 uM by HPLC method; type: ADME, tissue-based, Intestine
Outline: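 Compound at 5 µM final in rat plasma, 20% rat hepatic homogenate or 20% rat intestinal homogenate at 37 °C for 24 h. Homogenates made by homogenizing 0.3 g saline-washed tissue in 1 mL saline, spun 13,000 rpm 4 °C 5 min. Sampled at intervals, analysed by HPLC. t1/2 = 0.693/k.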

[4] = biological target: T1, Organic cation/carnitine transporter 2 (Homo sapiens, UniProt O76082); experiment: Ratio of drug transport assessed as OCTN2 transporter mediated cell permeability in human Caco2 cells at 25 uM in absence of L-carnitine to drug transport assessed as OCTN2 transporter mediated cell permeability in human Caco2 cells at 25 uM in presence of L-carnitine; type: ADME, cell-based; settings: caco-2, 25 µM
T1 sequence (O76082 whole entry): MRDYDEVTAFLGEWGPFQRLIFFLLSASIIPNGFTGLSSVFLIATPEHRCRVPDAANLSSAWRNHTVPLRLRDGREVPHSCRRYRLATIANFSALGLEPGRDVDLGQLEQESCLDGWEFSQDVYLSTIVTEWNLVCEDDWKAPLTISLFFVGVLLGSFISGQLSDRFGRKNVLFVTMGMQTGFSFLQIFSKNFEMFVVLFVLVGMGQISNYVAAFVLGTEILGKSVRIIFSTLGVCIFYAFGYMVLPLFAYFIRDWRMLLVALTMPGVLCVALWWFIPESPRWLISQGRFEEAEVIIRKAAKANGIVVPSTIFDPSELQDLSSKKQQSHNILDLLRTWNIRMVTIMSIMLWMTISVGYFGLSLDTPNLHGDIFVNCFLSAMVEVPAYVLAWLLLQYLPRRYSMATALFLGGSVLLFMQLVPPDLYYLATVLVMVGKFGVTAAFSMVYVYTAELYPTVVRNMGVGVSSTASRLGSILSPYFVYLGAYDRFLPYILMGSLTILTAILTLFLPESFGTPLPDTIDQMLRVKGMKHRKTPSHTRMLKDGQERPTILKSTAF
Outline: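 Caco-2 cells seeded at 1.0×10^5 cells/well on 0.4 µm polycarbonate inserts, cultured 21 days in MEM; monolayers with TEER over 250 Ω·cm² used. Compound at 25 µM final in HBSS, added apically, with or without 100 µM L-carnitine, 37 °C. Basolateral samples taken at 15, 30, 45, 60, 90, 120 min. Analysed by UPLC-MS/MS to give Papp. Triplicate runs.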

[5] = biological target: T2, Organic cation/carnitine transporter 2 (Rattus norvegicus, UniProt O70594); experiment: Ratio of drug transport assessed as OCTN2 transporter mediated effective permeability in rat jejunum at 76 uM in absence of L-carnitine to drug transport assessed as OCTN2 transporter mediated effective permeability in rat jejunum at 76 uM in presence of L-carnitine; type: ADME
T2 sequence (O70594 whole entry): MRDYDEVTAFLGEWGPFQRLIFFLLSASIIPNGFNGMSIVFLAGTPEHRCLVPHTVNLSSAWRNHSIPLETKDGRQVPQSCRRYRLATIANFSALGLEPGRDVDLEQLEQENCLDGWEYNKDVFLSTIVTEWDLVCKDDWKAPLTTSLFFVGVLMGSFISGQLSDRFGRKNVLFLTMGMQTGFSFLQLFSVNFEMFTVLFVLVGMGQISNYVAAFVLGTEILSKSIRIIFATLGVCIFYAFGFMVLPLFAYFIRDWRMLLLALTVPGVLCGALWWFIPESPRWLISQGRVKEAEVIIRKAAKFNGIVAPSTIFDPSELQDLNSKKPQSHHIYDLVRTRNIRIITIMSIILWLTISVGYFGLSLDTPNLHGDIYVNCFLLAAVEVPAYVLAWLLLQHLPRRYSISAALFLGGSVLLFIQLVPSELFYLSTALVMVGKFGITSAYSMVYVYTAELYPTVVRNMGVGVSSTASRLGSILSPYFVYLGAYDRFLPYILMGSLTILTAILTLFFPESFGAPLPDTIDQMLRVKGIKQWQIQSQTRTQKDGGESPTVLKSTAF

Rattus norvegicus = experiment: AUC (0 to 24 hrs) in Wistar rat at 50 mg/kg, po administered as single dose by UPLC-MS/MS method; type: ADME, organism-based; parameters: dose 50 mg/kg, time < 24 hr, route oral; settings: in vivo
Outline: (§2)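 Wistar rats, six per group, single oral dose equivalent to 50 mg/kg gemcitabine; separate group given gemcitabine iv at 7.5 mg/kg. Oral sampling at 5, 10, 15, 30 min and 1, 2, 4, 6, 8, 12, 24 h; iv at 15, 30 min and 2, 4, 8, 12, 24 h. Blood into THU-pretreated heparinized tubes, centrifuged 3000 × g 15 min, plasma at -80 °C. Prodrug and gemcitabine quantified by UPLC-MS/MS. F = AUCpo×Div/AUCiv/Dpo×100%.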

[6] = Tmax in Wistar rat at 50 mg/kg, po administered as single dose by UPLC-MS/MS method; type: ADME, organism-based; settings: in vivo; outline: as §2
Lung = experiment: Drug uptake in mouse lung at 102 mg/kg, po administered as single dose at 0.5 hrs post dose; type: ADME, organism-based; settings: in vivo
Outline: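 Mice, three per time point, single oral dose of 102 mg/kg (equivalent to 50 mg/kg gemcitabine). Heart, liver, spleen, lung, kidney and brain collected at 0.16, 0.5 and 2 h, rinsed in saline. 0.3 g tissue homogenized 1 min in 1 mL saline, spun 13,000 rpm 4 °C 5 min. Gemcitabine measured in supernatant.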

Mus musculus [7] = experiment: Toxicity in Kunming mouse assessed as […] degeneration in cardiac muscle at 102 mg/kg, po administered once daily for 14 days by hematoxylin/eosin staining based optical microscopic analysis; type: organism-based; settings: in vivo, 336 h
Outline: (§3)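 Kunming mice, four per group, dosed orally once daily for 14 days with 102 mg/kg or saline control; body weight recorded every other day. Heart, liver, spleen, lung and kidney fixed in 10% buffered formalin, paraffin-embedded, sectioned, stained with hematoxylin and eosin, and examined by optical microscopy.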

Mus musculus [8] = experiment: Toxicity in Kunming mouse assessed as […] degeneration in lung at 102 mg/kg, po administered once daily for 14 days by hematoxylin/eosin staining based optical microscopic analysis; type: organism-based; settings: in vivo, 336 h; outline: as §3
Mus musculus [9] = experiment: Toxicity in Kunming mouse assessed as inflammatory infiltrates in lung at 102 mg/kg, po administered once daily for 14 days by hematoxylin/eosin staining based optical microscopic analysis; type: organism-based; settings: in vivo, 336 h
Outline: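 Kunming mice, four per group, dosed orally once daily for 14 days with test article or physiological saline control, body weight recorded every other day. After sacrifice, heart, liver, spleen, lung and kidney were fixed at once in 10% buffered formalin, paraffin-embedded, sectioned, H&E stained and examined by optical microscopy for hydropic degeneration, inflammatory infiltrates and fibrosis.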

Mus musculus [10] = experiment: Toxicity in Kunming mouse assessed as inflammatory infiltrates in kidney at 102 mg/kg, po administered once daily for 14 days by hematoxylin/eosin staining based optical microscopic analysis; type: organism-based; settings: in vivo, 336 h; outline: as §3

Stability [1]: Stable | half-life at 5 µM [2]: 45.8 h | half-life at 5 µM [3]: 78.7 h | Ratio [4]: 1.6 to 3.6 | Ratio [5]: 11 | AUC (Rattus norvegicus): 24300 ng·h/mL | Tmax [6]: 1.3 h | Drug uptake (Lung): Active
SMILES: C[N+](C)(C)CC(CC(=O)[O-])OC(=O)CCCCC(=O)Nc1ccn([C@@H]2O[C@H](CO)[C@@H](O)C2(F)F)c(=O)n1 (some centres not stated)
Activity (Mus musculus [7]): Non-Toxic | Activity (Mus musculus [8]): Non-Toxic | Activity (Mus musculus [9]): Non-Toxic | Activity (Mus musculus [10]): Non-Toxic

Source: ChEMBL document CHEMBL4049387, “Combination of l-Carnitine with Lipophilic Linkage-Donating Gemcitabine Derivatives as Intestinal Novel Organic Cation Transporter 2-Targeting Oral Prodrugs” (J Med Chem, 2017)
